In ChEMBL document CHEMBL1123735 (J Med Chem, 1987):
pIC50: −log10 of the molar value.

Key:
Rattus norvegicus [1] = species on record: Rattus norvegicus; assay: Inhibition of carbachol-induced release of alpha-amylase from pancreatic acini from rat was determined; assay type: functional; conditions: read-out: I50
How it was run: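 Dispersed acini from male Sprague–Dawley rat pancreas (collagenase 0.8 mg/mL, three incubations), in DMEM with 0.2% albumin, 0.01% trypsin inhibitor, 0.09% theophylline under O2; viability >99%. Incubated with graded antagonist plus 10⁻⁵ M carbachol; secreted α-amylase by Phadebas assay; I50 by curve fitting.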

Cavia porcellus = species on record: Cavia porcellus; assay: Antimuscarinic activity was assayed for its ability to block the acetyl-choline induced contraction of the guinea pig ileum; assay type: functional
Rattus norvegicus [2] = species on record: Rattus norvegicus; assay: Compound was tested for decrease in rate of lever pressing by rat; assay type: functional
How it was run: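 Male Sprague–Dawley rats (350 g) lever-pressing for food on a 10-response schedule; sessions 30 min or 50 food presentations. Drug given intraperitoneally 30 min before session; saline controls. Mean ± SEM of single or duplicate determinations in four to six rats; I50 in mol/kg for rate decrease.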

[3] = molecular target: Muscarinic acetylcholine receptor; assay: Inhibit the binding of [N-mnethyl-3H]-scopolamine [3H]-NMS) to Muscarinic acetylcholine receptor of human IRM-30 neuroblastoma cells

## CCN(CC)CCOC(=O)C(O)(c1ccccc1)c1ccccc1 [BENACTYZINE]
Rattus norvegicus [1]
  pIC50: 7.52

## CN1[C@@H]2CC[C@H]1C[C@@H](OC(=O)C(CO)c1ccccc1)C2 (stereo partly drawn) [ATROPINE]
Cavia porcellus
  Kb: 2 nM
Cavia porcellus; read-out: pA2 (converted)
  Kb: 2 nM
Rattus norvegicus [1]
  pIC50: 7.29
Rattus norvegicus [2]
  I50: 2.3e-05 M/kg

## CN1CCN(CC(=O)N2c3ccccc3C(=O)Nc3cccnc32)CC1 [PIRENZEPINE]
Cavia porcellus
  Kb: 50000 nM
Cavia porcellus; read-out: pA2 (converted)
  Kb: 50100 nM
Rattus norvegicus [1]
  pIC50: 5.55

## CN1CC2CC(OC(=O)C(C)(c3ccccc3)c3ccccc3)CC1C2 (stereo not drawn) [AZAPROPHEN]
[3]
  Ki: 0.27 nM
Rattus norvegicus [1]
  pIC50: 10.17
Rattus norvegicus [2]
  I50: 1.9e-05 M/kg

## CCN(CC)CCOC(=O)C(c1ccccc1)c1ccccc1 [ADIPHENINE]
Cavia porcellus
  Kb: 92 nM
Cavia porcellus; read-out: pA2 (converted)
  Kb: 79.4 nM
Rattus norvegicus [1]
  pIC50: 6.46

## CCN(CC)CCOC(=O)C(C)(c1ccccc1)c1ccccc1 [APROFENE]
Cavia porcellus
  Kb: 3.1 nM
Cavia porcellus; read-out: pA2 (converted)
  Kb: 3.16 nM
[3]
  Ki: 23 nM
Rattus norvegicus [1]
  pIC50: 7.96
